This test concerns the target Hypoxia-inducible factor 1-alpha (Homo sapiens, UniProt Q16665). Put plainly: Inhibition of HIF1alpha transcriptional activity in hypoxia-induced human HCCLM3 cells co-transfected with luciferase reporter plasmid containing five copies of HREs and pRL-SV40 plasmid encoding Renilla luciferase incubated with compound under normoxia for 1 hr followed by hypoxia induction and measured after 24 hrs by HRE-dependent dual luciferase reporter gene assay. An outline of the steps:
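LM3 cells co-transfected with firefly luciferase reporter carrying five HRE copies plus pRL-SV40 Renilla plasmid; after transfection treated and kept under hypoxia; firefly luminescence normalized to Renilla. Single-point inhibition rate at 10 μM; IC50 for selected compounds.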

Among the data in BindingDB's records for doi:10.1021/acs.jmedchem.9b01313 (Anhui Medical University, 2019) are IC50 values, retold here.

Each structure is given as a SMILES string.

The term IC50 denotes the midpoint of a concentration-inhibition curve.

Hypoxia-inducible factor 1-alpha, sequence (Q16665 whole entry): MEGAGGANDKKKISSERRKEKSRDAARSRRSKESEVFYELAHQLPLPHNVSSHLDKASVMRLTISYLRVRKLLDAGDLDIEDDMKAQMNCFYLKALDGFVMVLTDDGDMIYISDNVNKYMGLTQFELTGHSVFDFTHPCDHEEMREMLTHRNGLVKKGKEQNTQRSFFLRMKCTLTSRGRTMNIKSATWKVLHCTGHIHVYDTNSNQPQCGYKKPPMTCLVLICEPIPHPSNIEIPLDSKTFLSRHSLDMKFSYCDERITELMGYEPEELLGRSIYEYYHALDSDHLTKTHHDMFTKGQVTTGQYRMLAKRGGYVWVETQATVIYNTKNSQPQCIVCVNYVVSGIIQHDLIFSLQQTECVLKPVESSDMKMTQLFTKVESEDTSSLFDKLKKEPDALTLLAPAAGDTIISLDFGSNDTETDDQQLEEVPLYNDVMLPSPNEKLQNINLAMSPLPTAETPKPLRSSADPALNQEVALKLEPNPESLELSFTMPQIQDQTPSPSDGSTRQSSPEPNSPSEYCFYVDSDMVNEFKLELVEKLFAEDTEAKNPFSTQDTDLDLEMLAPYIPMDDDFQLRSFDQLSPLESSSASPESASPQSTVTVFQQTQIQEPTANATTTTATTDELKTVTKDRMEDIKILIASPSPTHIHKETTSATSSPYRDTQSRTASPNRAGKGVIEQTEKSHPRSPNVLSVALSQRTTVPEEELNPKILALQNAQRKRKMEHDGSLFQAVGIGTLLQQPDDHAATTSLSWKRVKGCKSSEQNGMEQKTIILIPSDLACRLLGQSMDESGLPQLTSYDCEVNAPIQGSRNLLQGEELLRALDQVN

Consider `COC(=O)c1ccc(O)c(NC(=O)COc2ccc(C34CC5CC(CC(C5)C3)C4)cc2)c1`, for which the IC50 came out at 3.08 µM.

Take `O=C(NCCc1ccccc1F)c1ccc(-c2cccs2)cn1`: the IC50 came out at 2.48 µM.

Take `O=C(NCCc1ccccc1Cl)c1ccc(-c2ccccc2)cc1`: the IC50 amounted to 2.87 µM.

For `O=C(NCCc1ccncc1)c1ccc(-c2ccccc2)cn1`, the IC50 was determined as 13.8 µM.

With `O=C(NCCc1ccncc1)c1nccc(-c2ccccc2)n1`, the IC50 amounted to 10 µM.

Regarding `O=C(NCCc1ccccc1F)c1ccc(-c2ccccc2)cn1`, the IC50 came to 0.93 µM.

With `Nc1ccc(CCNC(=O)c2ccc(-c3ccccc3)cn2)cc1`, the IC50 was 11.6 µM.

For `O=C(NCCc1ccccc1F)c1ccc(-c2ccccc2F)cn1`, the IC50 was found to be 2.16 µM.

Consider `COc1ccccc1-c1ccc(C(=O)NCCc2ccccc2F)nc1`, for which the IC50 is 0.32 µM.

Regarding `N#Cc1ccccc1-c1ccc(C(=O)NCCc2ccccc2F)nc1`, the IC50 was found to be 8.53 µM.

With `Cc1nc(C(=O)NCCc2ccccc2)cs1`, the IC50 is 55.7 µM.

Take `O=C(NCCc1ccncc1)c1nnc(-c2ccccc2)o1`: the IC50 was found to be 7.32 µM.

On to `O=C(NCCc1ccccc1)c1ccc(-c2ccccc2)cn1`, for which the IC50 was 4.56 µM.

As to `O=C(NCCc1ccccc1F)c1ccc(-c2ccsc2)cn1`, the IC50 is 1.41 µM.

As to `O=C(NCCc1ccccc1Cl)c1ccc(-c2ccccc2)cn1`, the IC50 amounted to 9.84 µM.

Regarding `O=C(NCCc1cccc(Cl)c1)c1ccc(-c2ccccc2)cn1`, the IC50 amounted to 9.84 µM.

Regarding `O=C(NCCc1ccccc1F)c1ccc(-c2ccoc2)cn1`, the IC50 is 4.24 µM.
